≈ marks a conversion by molar mass, not a printed value.
Tests used:
[1] = system: Staphylococcus aureus; assay: Antimicrobial activity against methicillin-susceptible Staphylococcus aureus […] infected in human THP-1 cells assessed as bacterial count per mg of cell protein at low extracellular compound concentration after 24 hrs at pH 7.4; assay type: functional; settings: pooled result: one value given for 6 cell lines, strains, targets or settings
Procedure, shortened: (§1)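 Human THP-1 macrophage-like cells were infected with S. aureus to a postphagocytosis inoculum of 1.5 × 10^6 to 3.0 × 10^6 CFU/mg cell protein. Cells were then exposed 24 h to increasing extracellular antibiotic concentrations. Response was the log10 CFU change per mg protein from the postphagocytosis inoculum, n = 3. A Hill function was fitted on log-transformed axes. E0 and Emax were extrapolated to infinitely low and high concentrations. Cs was read by graphical interpolation. Concentrations were expressed as multiples of the broth MIC at pH 5.5 or pH 7.4.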

[2] = system: Staphylococcus aureus; assay: Antimicrobial activity against methicillin-susceptible Staphylococcus aureus ATCC 11632 infected in human THP-1 cells assessed as bacterial count per mg of cell protein at low extracellular compound concentration after 24 hrs; assay type: functional; procedure, shortened: as §1
[3] = system: Staphylococcus aureus; assay: Antimicrobial activity against Panton-valentine leucocidin-positive community-acquired methicillin-resistant Staphylococcus aureus STA 228 infected in human THP-1 cells assessed as change in bacterial count after 24 hrs; assay type: functional, organism-based; settings: STA 228, THP-1, 24 h
Procedure, shortened: (§2)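 THP-1 human macrophages infected with S. aureus (postphagocytosis inoculum 1.5 × 10^6 to 3.0 × 10^6 CFU/mg cell protein), then incubated 24 h with increasing extracellular antibiotic concentrations. Change in log10 CFU/mg cell protein from the postphagocytosis inoculum, n = 3. Hill function fitted on log-transformed data. Low-concentration value (E0) and high-concentration value (Emax) are extrapolated. Where a pH is given, concentrations are expressed as multiples of the broth MIC at that pH.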

[4] = system: Staphylococcus aureus; assay: Antimicrobial activity against Panton-valentine leucocidin-positive community-acquired methicillin-resistant Staphylococcus aureus N4090440 infected in human THP-1 cells assessed as change in bacterial count after 24 hrs at pH 5.5; assay type: functional, organism-based; settings: N4090440, THP-1, 24 h; procedure, shortened: as §2
[5] = system: Staphylococcus aureus; assay: Antimicrobial activity against Panton-valentine leucocidin-positive community-acquired methicillin-resistant Staphylococcus aureus STA 228 infected in human THP-1 cells assessed as change in bacterial count after 24 hrs at pH 5.5; assay type: functional, organism-based; settings: STA 228, THP-1, 24 h; procedure, shortened: as §2
[6] = system: Staphylococcus aureus; assay: Bacteriostatic activity against methicillin-susceptible Staphylococcus aureus […] infected in human THP-1 cells assessed as change in bacterial count after 24 hrs at pH 5.5; assay type: functional; procedure, shortened: as §1
[7] = system: Staphylococcus aureus; assay: Antimicrobial activity against Panton-valentine leucocidin-positive community-acquired methicillin-resistant Staphylococcus aureus N4090440 infected in human THP-1 cells assessed as bacterial count per mg of cell protein at low extracellular compound concentration after 24 hrs at pH 5.5; assay type: functional; settings: pooled result: one value given for 6 cell lines, strains, targets or settings; procedure, shortened: as §2
[8] = system: Staphylococcus aureus; assay: Bacteriostatic activity against hospital-acquired vancomycin-intermediate Staphylococcus aureus NRS126 infected in human THP-1 cells assessed as change in bacterial count after 24 hrs at pH 7.4; assay type: functional
Procedure, shortened: (§3)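 THP-1 macrophages infected as described previously, with a postphagocytosis inoculum of 1.5 × 10⁶ to 3.0 × 10⁶ CFU/mg cell protein. Cells were exposed 24 h to increasing extracellular antibiotic concentrations. Response is the change in log10 CFU/mg protein from the inoculum (n = 3), fitted to a Hill function. E0 and Emax were extrapolated to infinitely low and high concentrations. EC50 and static concentration (graphical interpolation) are expressed as multiples of the broth MIC at pH 5.5 or 7.4.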

[9] = system: Staphylococcus aureus; assay: Antimicrobial activity against Panton-valentine leucocidin-positive community-acquired methicillin-resistant Staphylococcus aureus STA 228 infected in human THP-1 cells assessed as change in bacterial count after 24 hrs at pH 7.4; assay type: functional, organism-based; settings: STA 228, THP-1, 24 h; procedure, shortened: as §2
[10] = system: Staphylococcus aureus; assay: Antimicrobial activity against hospital-acquired methicillin-resistant Staphylococcus aureus ATCC 33592 infected in human THP-1 cells assessed as bacterial count per mg of cell protein at low extracellular compound concentration after 24 hrs; assay type: functional; procedure, shortened: as §3
[11] = system: Staphylococcus aureus; assay: Antimicrobial activity against hospital-acquired vancomycin-intermediate Staphylococcus aureus NRS18 infected in human THP-1 cells assessed as change in bacterial count after 24 hrs; assay type: functional, organism-based; settings: NRS18, THP-1, 24 h; procedure, shortened: as §3
[12] = system: Staphylococcus aureus; assay: Antimicrobial activity against hospital-acquired methicillin-resistant Staphylococcus aureus ATCC 33591 infected in human THP-1 cells assessed as bacterial count per mg of cell protein at high extracellular compound concentration after 24 hrs; assay type: functional; procedure, shortened: as §2
[13] = system: Staphylococcus aureus; assay: Antimicrobial activity against hospital-acquired vancomycin-intermediate Staphylococcus aureus NRS18 infected in human THP-1 cells assessed as bacterial count per mg of cell protein at high extracellular compound concentration after 24 hrs; assay type: functional; procedure, shortened: as §1
[14] = system: Staphylococcus aureus; assay: Antimicrobial activity against Panton-valentine leucocidin-positive community-acquired methicillin-resistant Staphylococcus aureus isolate MEH2225605 infected in human THP-1 cells assessed as bacterial count per mg of cell protein at high extracellular compound concentration after 24 hrs; assay type: functional; procedure, shortened: as §2
[15] = system: Staphylococcus aureus; assay: Antimicrobial activity against Panton-valentine leucocidin-positive community-acquired methicillin-resistant Staphylococcus aureus NRS192 infected in human THP-1 cells assessed as bacterial count per mg of cell protein at low extracellular compound concentration after 24 hrs; assay type: functional; procedure, shortened: as §2
[16] = system: Staphylococcus aureus; assay: Antimicrobial activity against methicillin-susceptible Staphylococcus aureus […] infected in human THP-1 cells assessed as bacterial count per mg of cell protein at high extracellular compound concentration after 24 hrs at pH 5.5; assay type: functional; procedure, shortened: as §1
[17] = system: Staphylococcus aureus; assay: Antimicrobial activity against methicillin-susceptible Staphylococcus aureus NRS52 infected in human THP-1 cells assessed as bacterial count per mg of cell protein at high extracellular compound concentration after 24 hrs at pH 7.4; assay type: functional; procedure, shortened: as §1
[18] = system: Staphylococcus aureus; assay: Antimicrobial activity against Panton-valentine leucocidin-positive community-acquired methicillin-resistant Staphylococcus aureus N4042228 infected in human THP-1 cells assessed as bacterial count per mg of cell protein at high extracellular compound concentration after 24 hrs at pH 5.5; assay type: functional; procedure, shortened: as §2
[19] = system: Staphylococcus aureus; assay: Antimicrobial activity against Panton-valentine leucocidin-positive community-acquired methicillin-resistant Staphylococcus aureus isolate MEH2225605 infected in human THP-1 cells assessed as bacterial count per mg of cell protein at high extracellular compound concentration after 24 hrs at pH 5.5; assay type: functional; procedure, shortened: as §2
[20] = system: Staphylococcus aureus; assay: Antimicrobial activity against Panton-valentine leucocidin-positive community-acquired methicillin-resistant Staphylococcus aureus N4042228 infected in human THP-1 cells assessed as change in bacterial count after 24 hrs at pH 5.5; assay type: functional, organism-based; settings: N4042228, THP-1, 24 h; procedure, shortened: as §2
[21] = system: Staphylococcus aureus; assay: Antimicrobial activity against Panton-valentine leucocidin-positive community-acquired methicillin-resistant Staphylococcus aureus isolate MEH2225605 infected in human THP-1 cells assessed as change in bacterial count after 24 hrs; assay type: functional, organism-based; settings: isolate MEH2225605, THP-1, 24 h; procedure, shortened: as §2
[22] = system: Staphylococcus aureus; assay: Antimicrobial activity against methicillin-susceptible Staphylococcus aureus ATCC 11632 infected in human THP-1 cells assessed as change in bacterial count after 24 hrs; assay type: functional, organism-based; settings: ATCC 11632, THP-1, 24 h; procedure, shortened: as §3

Question: For `Nc1nc(/C(=N/O)C(=O)N[C@@H]2C(=O)N3C(C(=O)O)=C(/C=C4\CCN([C@@H]5CCNC5)C4=O)CS[C@H]23)ns1` [CEFTOBIPROLE], which log10cfu [1] is on record?
Answer: 3.06

Question: And the log10cfu [2]?
Answer: 3.03

Question: And the EC50 [3]?
Answer: 0.88 µg/mL (≈ 1.65 µM)

Question: And the EC50 [4]?
Answer: 0.54 × MIC

Question: And the EC50 [5]?
Answer: 0.54 × MIC

Question: And the Activity [6]?
Answer: 1.19 × MIC

Question: What about the log10cfu [7] of the same compound?
Answer: 2.78

Question: What about the Activity [8] of the same compound?
Answer: 0.74 ×MIC

Question: And the EC50 [9]?
Answer: 0.33 ×MIC

Question: What about the log10cfu [10] of the same compound?
Answer: 2.58

Question: What about the EC50 [11] of the same compound?
Answer: 0.26 µg/mL (≈ 0.486 µM)

Question: What about the log10cfu [12] of the same compound?
Answer: -0.78

Question: And the log10cfu [13]?
Answer: -1.34

Question: And the log10cfu [14]?
Answer: -0.97

Question: What about the log10cfu [15] of the same compound?
Answer: 2.68

Question: And the log10cfu [16]?
Answer: 1.04

Question: And the log10cfu [17]?
Answer: -1.04

Question: And the log10cfu [18]?
Answer: -1.02

Question: And the log10cfu [19]?
Answer: -1.02

Question: And the EC50 [20]?
Answer: 0.54 × MIC

Question: What about the EC50 [21] of the same compound?
Answer: 0.82 µg/mL (≈ 1.53 µM)

Question: What about the EC50 [22] of the same compound?
Answer: 0.205 µg/mL (≈ 0.383 µM)

From ChEMBL document CHEMBL1649438, “Activities of ceftobiprole and other cephalosporins against extracellular and intracellular (THP-1 macrophages and keratinocytes) forms of methicillin-susceptible and methicillin-resistant Staphylococcus aureus” (Antimicrob Agents Chemother, 2009)
